The list is not random: actives were taken first. Their share in the collection is about 4.1%.
UPR CHOP act: activators of apoptotic arm of unfolded protein response (CHOP); CHO-CHOP luciferase reporter, UPR activation, luminescence; percent of tunicamycin response over DMSO baseline; activation, % at 10 µM; hit rate 0.34% among 330,000; AID 449763;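 active means at 10 µM dose, activation of 40% or more, normalized to positive control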
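Material: CHO-CHOP cells, stable luciferase reporter of PERK-eIF2a-CHOP signalling; quantity: 500 reporter cells seeded per well; buffer or medium: F12 medium containing 10% fetal bovine serum; compound: one dose, 10 µM in 0.5% DMSO; incubation: 6 h compound treatment, 37 °C; measured by: Steady-Glo luciferase luminescence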
Mdm2 MdmX PPI: human Mdm2/MdmX binding inhibition; SaOS-2 split-luciferase Mdm2/MdmX complementation, luminescence; inhibition, % at 8 µM; hit rate 3% among 330,000;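 active means inhibition of at least 50% at 8 µM in the primary screen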
Apaf-1 inh: human Apaf-1 inhibition. reconstituted apoptosome caspase-3 activity, DEVD-Rh110 fluorescence. inhibition, % at 20 µM. hit rate 0.71% among 330,000; active means inhibition of at least 40% at 20 µM
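Assay system – apoptosome proteins · Medium – Hepes buffer, pH 7.5 · Also added – cytochrome c with DEVD-Rh110 · Timing – 30 min compound preincubation, 50 min activation, room temperature · Detection – Rh110 fluorescence, excitation 480 nm, emission 540 nm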
UBC13 polyUb: inhibitors of human UBC13 polyubiquitin chain formation; P61088; TR-FRET; inhibition, % at 20 µM; hit rate 0.47% among 330,000; AID 485273; in the data active means inhibition above about 45%, passing the limit was not always enough
UPR XBP1 act: adaptive UPR (XBP1) activation | CHO-XBP1 luciferase reporter, IRE1-XBP1 UPR activation, luminescence; percent of tunicamycin response, DMSO as zero | activation, % at 20 µM | hit rate 0.33% among 330,000 | AID 463104;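 active means versus positive control, 20 µM dose yields 30% or more activation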
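Material: CHO cell line with stable XBP1 luciferase reporter; schedule: 16-18 h cell attachment at 37 °C, then 6 h compound exposure; signal: glow luminescence from Steady-Glo reagent; medium: serum-containing F12 medium, 10% FBS; benchmarks: tunicamycin 10 µg/mL and vehicle-only wells; read-out: percent activation relative to tunicamycin reference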
Casp3 UBC13 ctr: counter-screen for UBC13 inhibitors: human caspase-3 inhibition; shares compounds with UBC13 polyUb; Recombinant caspase-3, Caspase-Glo 3/7 luminescence, 60 min; inhibition, % at 20 µM; hit rate 4% among 1,400;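 active means mean inhibition across replicates above about 26%, limit read from the data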
UBC13 confirm: confirmation of human UBC13 polyubiquitin inhibitors. shares compounds with UBC13 polyUb. UBC13 polyubiquitination, TR-FRET, biochemical. inhibition, % at 10 µM. hit rate 68% among 1,400. AID 488859; in the data active means inhibition above about 45%
Mdm2 MdmX conf: confirmation of human Mdm2/MdmX interaction inhibitors; hit rate 55% among 10,000; AID 489028; shares compounds with Mdm2 MdmX PPI; inhibition, % at 8 µM; Mdm2-MdmX binding, luminescent assay; in the data active means inhibition above about 40%
Full FLuc ctr: counter-screen for Mdm2/MdmX inhibitors: full-length luciferase | inhibition, % at 8 µM | hit rate 77% among 6,200 | shares compounds with Mdm2 MdmX PPI | AID 504607 | SaOS-2 full-length luciferase counterscreen, luminescence;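 active means mean inhibition at 8 µM reaching about 37%, which flags the compound as non-specific, limit read from the data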;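 further: p53-null SaOS-2 cells with luciferase driven by a doxycycline-inducible promoter; compound on cells about two nights before reading with doxycycline added after day one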
A number is an active result; i = inactive; nt = no result given.

SMILES	UPR CHOP act	Mdm2 MdmX PPI	Apaf-1 inh	UBC13 polyUb	UPR XBP1 act	Casp3 UBC13 ctr	UBC13 confirm	Mdm2 MdmX conf	Full FLuc ctr
CC1CCN(CCNC(=O)c2ccc3c(=O)n(Cc4ccc(Cl)cc4)c(=S)[nH]c3c2)CC1	i	97	i	45	i	i	61	i	nt
COc1ccc(-c2cc(C(=O)O)c3c(C)nn(-c4ccccn4)c3n2)cc1	i	i	i	i	i	nt	nt	nt	nt
COc1ccc2sc(N(CCCN(C)C)C(=O)c3ccc(S(=O)(=O)N4CCc5ccccc5C4)cc3)nc2c1	i	100	i	75	i	i	110	99	55
COc1ccc(N2CC(NC(=O)NCC(C)C)CC2=O)cc1 (stereo unspecified)	i	i	i	i	i	nt	nt	nt	nt
CCN(CC)c1ccc(CNCc2cccs2)cc1	i	i	i	i	i	nt	nt	nt	nt
O=C(NCC1CCCCC1)C1(CC2CC(c3ccc(Cl)cc3)=NO2)CCNCC1 (stereo unspecified)	i	67	i	46	i	i	47	i	nt
CN(C)CCn1cnc2c(c1=N)C(c1ccccc1)c1ccc3ccccc3c1O2 (stereo unspecified)	i	98	i	48	i	i	56	71	40
CC[n+]1c(/C=C/N(C)c2ccccc2)n(-c2ccccc2)c2ccc(-c3nc4ccccc4s3)cc21	i	100	82	84	i	i	98	95	i
CCN1C(=O)[C@@H]2[C@H](C1=O)[C@@H]1C(=O)Nc3ccccc3C(=O)N1[C@@H]2c1cccc(Cl)c1	i	i	i	i	i	nt	nt	nt	nt
Cc1cc(C)cc(OCC(=O)NNC(=O)c2ccccn2)c1	i	50	i	96	i	i	85	i	nt
COc1cc2c3nnc(-c4ccc(F)cc4)c-3cn(Cc3ccc(F)cc3)c2cc1OC	i	100	i	65	i	i	i	i	nt
CCCC[C@H](CN[C@@H](CNC)[C@H](C)CC)NCCC12CCC(CC1)C2	i	98	i	48	i	i	i	98	50
COc1ccc(Nc2c3c(nc4ccccc24)CCCC3)cc1OC	i	i	i	i	i	nt	nt	nt	nt
CC(C)NC(=S)N=Nc1c(O)[nH]c2ccc(C(C)C)cc12	i	55	i	65	i	i	74	i	51
COc1ccc(CCNC(=S)NC2CCN(Cc3ccccc3)CC2)cc1	i	i	i	i	i	nt	nt	nt	nt
Cc1cc(=O)n2nc(N3CCCC(C(=O)NCCCN4CC(C)CC(C)C4)C3)sc2n1 (stereo unspecified)	i	i	i	i	i	nt	nt	nt	nt
O=C(Nc1ccccc1-c1nc2ccccc2[nH]1)c1sc2ccccc2c1Cl	i	i	i	i	i	nt	nt	nt	nt
CCc1ccc(Nc2n[n+](-c3ccccc3)c(/C=C/c3ccccc3)s2)cc1	i	52	i	70	i	i	i	i	nt
COc1ccc(C(=O)N/C(=C/c2cccs2)c2nc3ccccc3[nH]2)cc1OC	i	i	i	i	i	nt	nt	nt	nt
COc1ccc(Oc2nc(-c3ccncc3)nc3ccccc23)cc1	i	i	i	i	i	nt	nt	nt	nt
CN(C)CCNC(=O)c1cc2c(s1)-c1ccc(Cl)cc1SC2	i	100	i	62	i	i	73	87	57
COc1ccc(/C=C2\SC(=S)N(CCCC(=O)Nc3ccc(C(=O)O)cc3)C2=O)cc1OC	i	i	i	i	i	nt	nt	nt	nt
CCOC(=O)N1CCC(NC(=O)c2cc3cc4cc(OC)ccc4nc3o2)CC1	i	i	i	i	i	nt	nt	nt	nt
Cc1c(CCOC(=O)CC23CC4CC(CC(C4)C2)C3)sc[n+]1CC(=O)c1ccccc1	i	54	i	47	i	i	52	i	nt
Cc1ccc2c(c1)c1c(n2CC(O)CNC2CCCCC2)CCCC1 (stereo unspecified)	i	100	i	61	i	i	i	46	51
SMILES	UPR CHOP act	Mdm2 MdmX PPI	Apaf-1 inh	UBC13 polyUb	UPR XBP1 act	Casp3 UBC13 ctr	UBC13 confirm	Mdm2 MdmX conf	Full FLuc ctr
O=C(CN1c2ccccc2Sc2ccccc21)NNC(=O)Nc1ccc(Cl)c(Cl)c1	i	i	i	i	i	nt	nt	nt	nt
CC(Oc1ccccc1)C(=O)Nc1nc(-c2ccncc2)cs1 (stereo unspecified)	i	i	i	i	i	nt	nt	nt	nt
C=C1CCN([C@@H](CC(C)C)C(=O)NCc2ccco2)S(=O)(=O)c2ccccc21	i	i	i	i	i	nt	nt	nt	nt
COc1cccc2sc(NN)nc12	i	i	i	i	i	nt	nt	nt	nt
Oc1ccc(C[C@H]2CNCCN2CCCCC2CCCCC2)cc1	i	72	41	58	i	i	i	i	nt
CC[n+]1c(/C=C2/C=C(C)CC(C)C2)sc2ccccc21 (stereo unspecified)	i	i	i	i	i	nt	nt	nt	nt
CCCN(CCC)CCCNC(=O)c1cc2c(=O)n(CC)c3ccccc3c2s1	i	71	i	47	i	i	i	58	59
CCCCCN=C(N)N/N=C/c1c[nH]c2ccc(OC)cc12	i	99	78	107	i	i	111	98	i
CCN(CCn1cccn1)C(=O)C1CCC(=O)N(CCN2CCOCC2)C1 (stereo unspecified)	i	i	i	i	i	nt	nt	nt	nt
COc1cc2c3nnc(-c4ccc(F)cc4)c-3cn(Cc3ccccc3)c2cc1OC	i	100	i	82	i	i	50	94	57
Cc1noc(/C=C/N(C)C)c1S(=O)(=O)N1CCCC(C(=O)Nc2ccc(F)cc2F)C1 (stereo unspecified)	i	i	i	i	i	nt	nt	nt	nt
CCN(CC)CCOc1ccc(/C(=C(\Cl)c2ccccc2)c2ccccc2)cc1	i	69	66	74	i	i	81	i	nt
CC(C)(C)c1cc(NCCCn2ccnc2)n2ncc(-c3ccccc3)c2n1	i	i	i	61	i	i	55	nt	nt

Assay outcomes (PubChem)
